Compound activity as filed in PubChem.
Rows were chosen to be rich in hits. Some 2% of all compounds tested hit in one or more screens of this group.
TPT1 inhibitor – blocks Candida albicans tRNA 2'-phosphotransferase | recombinant caTPT1, FP RNA substrate dephosphorylation | inhibition, % at 5 µM | 0.81% of 300,000 active;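 active = inhibition above the mean of all tested compounds plus 3 SD, set per screening campaign, cut at about 24% in these data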;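 also: plate controls were DMSO alone for no effect and ferristatin control at 100 nM for full effect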
CSN deneddyl inh – inhibitors of human CSN-mediated cullin deneddylation | Purified CSN, SCF-Nedd8-OG deneddylation, fluorescence polarization | inhibition, % at 12.5 µM | 0.38% of 360,000 active | AID 651999;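 active = pattern-corrected inhibition above about 35%, with an unprinted fluorescence ratio check between 0.5 and 1.5, limit read from the data, passing the limit was not always enough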;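 also: 0% = enzyme with substrate and 100% = substrate without enzyme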
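Test system: Human Csn5 produced in HEK293T cells | Compound: 12.5 µM single point | Times: 90 min, room temperature | Signal: Fluorescence polarization readout | Read-out basis: % inhibition of substrate cleavage by Csn5 | Controls: no-enzyme wells high, enzyme-with-substrate wells low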
Rpn11 inh – blocks the human proteasome subunit Rpn11. O00487. human 26S proteasome, Ub4-pepOG fluorescence polarization; 20S core pre-blocked with epoxomicin. AID 588493. inhibition, % at 20 µM. 0.59% of 360,000 active;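 active = inhibition at 20 µM, scaled to each plate's controls, above about 33%, limit read from the data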
SENP1 inh – inhibitors of human SENP1 SUMO protease catalytic domain | 0.21% of 360,000 active | recombinant SENP1 catalytic domain, CyPet-SUMO1-YPet FRET cleavage | inhibition, % at 10 µM | Q9P0U3;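 active = inhibition at least 30% at 10 µM, raw YFP signal under a set limit, fluorescence ratio 0.5 to 1.5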;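 also: 0% = enzyme with DMSO and 100% = no enzyme wells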
Target sequence (Q9P0U3 419-644 limits assumed): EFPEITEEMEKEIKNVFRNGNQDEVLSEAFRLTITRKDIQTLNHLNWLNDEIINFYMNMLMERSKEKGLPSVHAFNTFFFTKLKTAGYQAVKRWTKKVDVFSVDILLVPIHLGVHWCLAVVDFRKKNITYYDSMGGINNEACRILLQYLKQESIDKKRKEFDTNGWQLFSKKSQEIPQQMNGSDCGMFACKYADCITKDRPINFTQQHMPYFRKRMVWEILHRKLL
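Compound: 10 µM single point, 0.5% DMSO; Test system: hSENP1 catalytic domain, recombinant; Timing: 50 min reaction at room temperature; Technique: FRET, CFP and YFP emission; Control set: no-enzyme wells low, DMSO-plus-enzyme wells high control.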
HNF4A DNA FP – change in binding of human HNF4 alpha to DNA. HNF4a-FITC DNA binding, fluorescence polarization, 1 h. activity change, % at 10 µM. 0.3% of 360,000 active. AID 1224865; in the data active = activity change above about 30%, passing the limit was not always enough
Target sequence (P41235 whole entry, looked up): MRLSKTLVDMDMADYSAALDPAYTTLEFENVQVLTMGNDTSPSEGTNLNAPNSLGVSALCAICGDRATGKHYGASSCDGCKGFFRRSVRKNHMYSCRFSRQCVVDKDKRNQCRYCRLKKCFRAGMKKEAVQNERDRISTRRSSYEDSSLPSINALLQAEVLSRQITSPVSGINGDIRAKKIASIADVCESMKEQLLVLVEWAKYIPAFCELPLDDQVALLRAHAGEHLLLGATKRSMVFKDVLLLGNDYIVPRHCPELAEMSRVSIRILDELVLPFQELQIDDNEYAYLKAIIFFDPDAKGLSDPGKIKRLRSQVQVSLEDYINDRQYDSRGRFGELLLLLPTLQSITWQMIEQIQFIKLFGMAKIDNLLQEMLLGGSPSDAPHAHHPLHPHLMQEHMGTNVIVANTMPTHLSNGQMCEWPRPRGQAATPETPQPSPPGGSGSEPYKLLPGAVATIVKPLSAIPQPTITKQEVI
ATG4B inh – inhibitors of human ATG4B cysteine protease; Q9Y4P1; ATG4B cleavage of LC3-PLA2, NBD-HPC fluorescence, 1 h; inhibition, % at 8.33 µM; 0.51% of 340,000 active; AID 504462
Rpn11 inh conf – confirmation of human proteasome Rpn11 inhibitors | 29% of 1,900 active | purified human 26S proteasome, Ub4-pepOG fluorescence polarization; proteasome pretreated with epoxomicin | shares compounds with Rpn11 inh | inhibition, % at 20 µM
MMP-2 counter – counter-screen for RPN11 inhibitors: inhibition of human MMP-2; inhibition, % at 20 µM; recombinant MMP-2, FRET peptide cleavage fluorescence; shares compounds with Rpn11 inh; 4% of 1,900 active; AID 602330;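 also: human MMP-2 activated beforehand with APMA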
Thrombin inh – counter-screen for RPN11 inhibitors: inhibition of bovine thrombin; shares compounds with Rpn11 inh; bovine thrombin cleavage of Ub4-pepOG, fluorescence polarization; inhibition, % at 20 µM; 13% of 1,900 active;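 active = mean inhibition at least 40% at 20 µM, or signal 3 deviations below plate average, so some actives read negative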;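 also: plate controls were thrombin with DMSO for no effect and buffer wells lacking thrombin for full effect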
Active calls of the source: *; · = no result given. Rule as the data show it, unless noted: active = inhibition above about 40%; inactive = the rest.

SMILES | TPT1 inhibitor | CSN deneddyl inh | Rpn11 inh | SENP1 inh | HNF4A DNA FP | ATG4B inh | Rpn11 inh conf | MMP-2 counter | Thrombin inh
COc1ccccc1/C=N\NC(=O)c1c(C)nc2ccc(Cl)cn12 | · | -3 | 2 | -2 | 1 | -5 | · | · | ·
CC(=O)N1C[C@H]2CON(C)[C@H]2C[C@H]1c1ccccc1Br | · | -1 | -2 | 0 | -5 | -5 | · | · | ·
O=C(Nn1cnnc1)c1ccc(Br)s1 | -2 | -6 | 51* | 2 | 6 | -6 | -11 | 2 | -9
O=C(NC1CCCc2ccccc21)C1CCN(S(=O)(=O)c2ccccc2)CC1 (stereo not given) | 1 | -5 | -4 | 1 | -1 | 16 | · | · | ·
CSc1ccccc1NC(=O)COC(=O)c1cnc(C)cn1 | · | -3 | -4 | 1 | 2 | -4 | · | · | ·
S=C(Nc1cc(Cl)ccc1Oc1ccccc1)N1CCN(c2ccccn2)CC1 | · | -1 | 36* | 7 | 8 | -2 | -8 | 47* | -3
CC(CC(=O)Nc1ccc2c(c1)c(=O)n(C)n2Cc1ccc(Cl)cc1)C(F)(F)F (stereo not given) | · | 1 | 10 | 5 | 6 | · | · | · | ·
O=C(NNC1=Nc2cccc3cccc1c23)c1ccccc1Br | -1 | -1 | 53* | -151 | 3 | -13 | 1 | -21 | 4
CCOc1ccccc1NC(=O)C(c1ccccc1)N1CCN(CC(=O)N2CCCC2)CC1 (stereo not given) | · | -6 | 3 | 2 | 3 | -10 | · | · | ·
Cc1ccc(C(=O)OCC(=O)N2CCC(C)CC2)cc1S(=O)(=O)N1CCOCC1 | · | -3 | 4 | 2 | -6 | · | · | · | ·
CN(C)CCN(C(=O)/C=C/c1cccs1)c1nc2c(F)cc(F)cc2s1 | -1 | 30 | 73* | 5 | 3 | 3 | 27 | -56 | 7
COc1ccc(N(C(=O)c2ccncc2)S(=O)(=O)c2cccc([N+](=O)[O-])c2)cc1 | 2 | -1 | 5 | 0 | -2 | -1 | · | · | ·
C[C@H]1CN([C@@H](C)CO)C(=O)CCCn2nncc2CO[C@H]1CN(C)C(=O)C1CC1 | · | -1 | -8 | 1 | -8 | · | · | · | ·
Cc1ccc(-n2c(-c3ccc(Cl)cc3)n[nH]c2=S)c(C)c1 | 1 | 1 | 1 | 0 | 0 | 1 | · | · | ·
CCOc1nc2cnccc2n(CC(=O)Nc2ccccc2C(=O)OC)c1=O | 0 | 1 | 70* | -7 | 18 | -4 | 3 | -5 | 2
CC/C(=N/Nc1ccccc1)c1cnnc(-c2ccccc2)n1 | -1 | 6 | 3 | -61 | 14 | 2 | · | · | ·
CCOc1ccc(/C=C/C(O)=C2/C(=O)N(C)C3(C)CC2c2ccccc2O3)cc1OC (stereo not given) | 3 | 5 | -2 | -50 | -1 | 13 | · | · | ·
COc1ccccc1NC(=O)C1=C(C)NC(=O)NC1c1ccccc1[N+](=O)[O-] (stereo not given) | 5 | 5 | 52* | 2 | 1 | -11 | -2 | -25 | -23
CCOC(=O)c1c(NC(=O)CN2CCCc3ccccc32)sc(C)c1C | -1 | -7 | 15 | -12 | 3 | 0 | · | · | ·
Cc1cccc(-n2cnc(C(=O)N/N=C\c3ccc(Br)cc3)c2)n1 | -4 | 15 | 49* | 3 | 3 | 7 | -8 | -39 | -14
O=C(N/N=C/c1ccco1)c1ccc(NC(=O)c2ccc(Cl)cc2)cc1 | -2 | 0 | 43* | -1 | -7 | -8 | -5 | -1 | -5
O=C(C[C@H]1C[C@H](C(=O)N2CCCCC2)[C@@]2(CCc3ccccc3)c3[nH]c4cc(-c5ccco5)ccc4c3CCN2C1=O)NCc1ccco1 | · | 19 | 78* | -42 | 20 | -1 | 25 | 1 | 11
COc1ccc(Cc2c(-c3ccc(OC)c(OC)c3)nc3c(C)cc(Br)cn23)c(C)c1 | · | -1 | 12 | -19 | 13 | · | · | · | ·
O=C1C2C3C=CC(C3)C2C(=O)N1c1cccc(-c2nc3ccccc3o2)c1 (stereo not given) | 1 | 8 | 54* | 6 | 2 | 5 | 13 | -40 | -5
N=c1c(S(=O)(=O)c2ccc(Br)cc2)cc2c(=O)n3ccccc3nc2n1C1CCCC1 | 4 | 1 | 14 | -21 | 1 | -1 | · | · | ·
SMILES | TPT1 inhibitor | CSN deneddyl inh | Rpn11 inh | SENP1 inh | HNF4A DNA FP | ATG4B inh | Rpn11 inh conf | MMP-2 counter | Thrombin inh
COc1ccc(CNCc2cn(-c3cccc(F)c3)nc2-c2ccc(C)o2)cc1 | 3 | 12 | 43* | -24 | 31 | 12 | 4 | -9 | -16
O=C(N/N=C/c1cn(-c2ccccc2)nc1-c1ccc2c(c1)OCCO2)c1ccncc1 | 0 | 7 | 82* | -1 | 0 | 15 | 15 | -8 | -7
CCC1CCCCN1c1ccc([N+](=O)[O-])cc1/C=N/NC(=O)Cn1c2ccccc2c(=O)c2ccccc21 (stereo not given) | 2 | 7 | 36* | -65 | 14 | -4 | 25 | 0 | 8
COc1ccc(NC(=O)C2CC(=O)N(CCc3ccc(Cl)cc3)C2)cc1 (stereo not given) | -2 | 2 | 9 | 0 | 2 | -2 | · | · | ·
CCNC(=O)C1(C)CCN(Cc2ccccc2C#N)C1 (stereo not given) | · | -3 | 0 | 2 | -1 | · | · | · | ·
c1cc(CCCc2ccncc2)ccn1 | · | -2 | -2 | 1 | 2 | 0 | · | · | ·
COc1ccc(CNc2nc(NCc3ccc(OC)cc3)n(C(C)=O)n2)cc1 | -1 | -2 | -2 | 1 | 1 | -12 | · | · | ·
C[C@@H]1[C@H]2[C@@H]3CC[C@@H](C3)[C@H]2CN[C@H]1c1cn(Cc2ccccc2)c2ccccc12 | · | 28 | 2 | -4 | 0 | 7 | · | · | ·
